To fix the notation:
B1: Osa-1-4 twister ribozyme (parent)
chain: CCGCCUAACACUGCCAAUGCCGGUCCCAAGCCCGGAUAAAAGUGGAGGGGGCGG

From the RNAGym collection of RNA variant scans (doi:10.1002/anie.201605470) come the findings set out here.

The variants in this series derive from B1. Put plainly: self-cleavage, relative activity (ratio to wild type); higher = more cleavage; co-transcriptional. In short, it runs like this:
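Values are relative activity: the fraction cleaved, normalised to wild type. A doped DNA template for a 54-nucleotide twister ribozyme from Oryza sativa had 97 % wild-type base and 1 % of each other base at the 48 positions downstream of the cleavage site. The RNA was transcribed in vitro for 2 h at 37 °C so that it could cleave itself co-transcriptionally, then sequenced deeply, with cleavage status scored from the presence or absence of upstream sequence in reads.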
As for A29C G47U, the self-cleavage is 0.03. For A29C G47A, the self-cleavage was 0.02. In the case of A28U A39C, the self-cleavage came to 0.63. Turning to A28U A39U, the self-cleavage turned out to be 0.76.

A28U A39G: the self-cleavage was found to be 0.79. On to A29C U24A, for which the self-cleavage was 0.04. Regarding A29C U24C, the self-cleavage came out at 0.09. With A29C U24G, the self-cleavage was 0.02.

Regarding A28U U37G, the self-cleavage worked out at 0.97.

Take A28U U37A: the self-cleavage was determined as 0.68.

As to A28U U37C, the self-cleavage was 0.97. As to A29C U12A, the self-cleavage stood at 0.05. On to A29C U12G, for which the self-cleavage is 0.03. On to A29C U12C, for which the self-cleavage came to 0.03.

With A28U U24A, the self-cleavage was determined as 0.08. As to A28U U24C, the self-cleavage worked out at 0.09. As for A28U U24G, the self-cleavage was found to be 0.02.

For A28U G19C, the self-cleavage amounted to 0.07.

With A28U G19A, the self-cleavage is 0.24.

As to A28U G19U, the self-cleavage turned out to be 0.13. In the case of A28U C33U it was 0.49; in that of A28U C33G, 0.05. With A28U C33A, the self-cleavage is 0.08. With A28U G30U, the self-cleavage was determined as 0.04. For the variant A28U G30A, the self-cleavage is 0.04. In the case of A28U G30C it was 0.05. For A29G C9A the value was 0.05; for A29G C9G, 0.09. For A29G C9U the value was 0.06. Regarding A29C C27A, the self-cleavage was 0.04. In the case of A29C C27U it was 0.02; in that of A29C C27G, 0.02. In the case of A29C G49C it was 0.01; in that of A29C G49A, 0.02. For A29C G49U, the self-cleavage is 0.02. Take A28U G42A: the self-cleavage turned out to be 0.16.

For A28U G42C, the self-cleavage stood at 0.09. In the case of A28U G42U, the self-cleavage was 0.06. For A28G G51C the value was 0.06; for A28G G51U, 0.06.

For A28G G51A, the self-cleavage came to 0.11. For the variant A29C C15A, the self-cleavage stood at 0.02. For A29C C15G the value was 0.04; for A29C C15U, 0.03. Consider A28U C14G, for which the self-cleavage came out at 0.07. In the case of A28U C14U it was 0.14. For the variant A28U C14A, the self-cleavage amounted to 0.05.

For the variant A29C G34U, the self-cleavage turned out to be 0.03.

As to A29C G34C, the self-cleavage stood at 0.03. For the variant A29C G34A, the self-cleavage stood at 0.04. Consider A28U C32G, for which the self-cleavage was 0.1.

For the variant A28U C32U, the self-cleavage amounted to 0.1. For A28U C32A the value was 0.07; for A29G A46G, 0.04. For A29G A46U the value was 0.04. As to A29G A46C, the self-cleavage came out at 0.03. Consider A29C C21U, for which the self-cleavage came to 0.06. Consider A29C C21G, for which the self-cleavage is 0.02.

Take A29C C21A: the self-cleavage was 0.04. For A28U G34U the value was 0.28; for A28U G34A, 0.39; for A28U G34C, 0.18. In the case of A28U A46U, the self-cleavage came out at 0.08. In the case of A28U A46C, the self-cleavage was 0.07. As for A28U A46G, the self-cleavage is 0.7.

As for A28U C20G, the self-cleavage was determined as 0.09.

With A28U C20U, the self-cleavage is 0.95.

With A28U C20A, the self-cleavage came to 0.9.

For A28U U18G, the self-cleavage amounted to 0.91. For A28U U18A, the self-cleavage was 0.91.

A28U U18C: the self-cleavage came out at 0.73.

Turning to A28U G22U, the self-cleavage came out at 0.2. Regarding A28U G22A, the self-cleavage was found to be 0.34. Consider A28U G22C, for which the self-cleavage came out at 0.06. As to A29G A41G, the self-cleavage was found to be 0.12.

For A29G A41C, the self-cleavage is 0.21. For A29G A41U the value was 0.46; for A29C G54A, 0.03.

Regarding A29C G54C, the self-cleavage amounted to 0.04. For A29C G54U the value was 0.08; for A28U U12G, 0.11; for A28U U12A, 0.38. For A28U U12C the value was 0.13; for A29C U43G, 0.05. Take A29C U43A: the self-cleavage was 0.03. In the case of A29C U43C it was 0.03; in that of A29G C15U, 0.05; in that of A29G C15G, 0.08. With A29G C15A, the self-cleavage stood at 0.06. As to A29C U37C, the self-cleavage came out at 0.04. Take A29C U37A: the self-cleavage amounted to 0.04.

With A29C U37G, the self-cleavage was 0.06. In the case of A29C C32G it was 0.03; in that of A29C C32U, 0.03.

Turning to A29C C32A, the self-cleavage is 0.03.

On to A28U G54U, for which the self-cleavage was 0.72.

Turning to A28U G54A, the self-cleavage was found to be 0.66. For the variant A28U G54C, the self-cleavage stood at 0.71. In the case of A29C G22A, the self-cleavage came to 0.08. In the case of A29C G22C it was 0.03; in that of A29C G22U, 0.05. For A28U C11A the value was 0.27. For A28U C11G, the self-cleavage amounted to 0.12. Take A28U C11U: the self-cleavage was determined as 0.7. Take A29G A39U: the self-cleavage came to 0.11. For A29G A39C the value was 0.06.

For A29G A39G, the self-cleavage turned out to be 0.09. Take A28U C26U: the self-cleavage came to 0.22. For the variant A28U C26A, the self-cleavage is 0.04.

For the variant A28U C26G, the self-cleavage came out at 0.1.

For the variant A28U A38U, the self-cleavage is 0.87. On to A28U A38G, for which the self-cleavage amounted to 0.92. In the case of A28U A38C, the self-cleavage came out at 0.95. Take A28U G51A: the self-cleavage worked out at 0.28. On to A28U G51C, for which the self-cleavage stood at 0.08.

With A28U G51U, the self-cleavage came to 0.2. In the case of A29C C11G, the self-cleavage came out at 0.02. In the case of A29C C11U it was 0.04; in that of A29C C11A, 0.04. In the case of A29G A40G it was 0.07. In the case of A29G A40C it was 0.04; in that of A29G A40U, 0.15; in that of A28U C31U, 0.19. For the variant A28U C31A, the self-cleavage was 0.03. In the case of A28U C31G it was 0.07. Regarding A29C C31G, the self-cleavage is 0.02. A29C C31U: the self-cleavage stood at 0.02. In the case of A29C C31A, the self-cleavage was determined as 0.02. In the case of A28U C27G it was 0.05; in that of A28U C27A, 0.09. Turning to A28U C27U, the self-cleavage was determined as 0.15. As to A29C A39G, the self-cleavage is 0.03. With A29C A39U, the self-cleavage was 0.03. As to A29C A39C, the self-cleavage amounted to 0.04. In the case of A29C C14G it was 0.02.

Consider A29C C14A, for which the self-cleavage came to 0.02. As for A29C C14U, the self-cleavage amounted to 0.03. For A29C G48C the value was 0.02.

For the variant A29C G48A, the self-cleavage came out at 0.01. On to A29C G48U, for which the self-cleavage came out at 0.01.

Regarding A28U C52U, the self-cleavage turned out to be 0.97.

Regarding A28U C52G, the self-cleavage came to 0.96.

Turning to A28U C52A, the self-cleavage came to 0.93. Take A29C A46C: the self-cleavage worked out at 0.02. For A29C A46U the value was 0.02; for A29C A46G, 0.02; for A29C G19U, 0.03. Regarding A29C G19A, the self-cleavage was 0.04. For A29C G19C the value was 0.02; for A29G C20A, 0.33; for A29G C20U, 0.28. Regarding A29G C20G, the self-cleavage worked out at 0.04. Take A29C G51A: the self-cleavage is 0.03. Regarding A29C G51U, the self-cleavage is 0.03.

On to A29C G51C, for which the self-cleavage was 0.02. As to A28U G44A, the self-cleavage turned out to be 0.74. In the case of A28U G44C it was 0.78; in that of A28U G44U, 0.49.

Consider A28U G47C, for which the self-cleavage was found to be 0.06. For A28U G47U, the self-cleavage came to 0.1. As to A28U G47A, the self-cleavage came to 0.09. In the case of A29C G53A, the self-cleavage is 0.03.

Consider A29C G53C, for which the self-cleavage is 0.02.

With A29C G53U, the self-cleavage was 0.03. For A29C C33A the value was 0.04. Regarding A29C C33U, the self-cleavage amounted to 0.03.

As for A29C C33G, the self-cleavage was 0.01.
